Measured values: ChEMBL document CHEMBL1149232, “An aminomethylpyrimidine DPP-IV inhibitor with improved properties” (Bioorg Med Chem Lett, 2004)

What was measured:
[1] = Octanol water partition coefficient was determined at pH 7.4; format: physicochemical
Cytochrome P450 3A4 = Cytochrome P450 3A4 (Homo sapiens, UniProt P08684); assay: Inhibition of human liver microsome Cytochrome P3A4; format: microsomes
Summary of the method: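 CYP3A4 inhibition was measured by a published fluorometric method using BFC as the substrate.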

Cytochrome P450 3A4, sequence (P08684 whole entry): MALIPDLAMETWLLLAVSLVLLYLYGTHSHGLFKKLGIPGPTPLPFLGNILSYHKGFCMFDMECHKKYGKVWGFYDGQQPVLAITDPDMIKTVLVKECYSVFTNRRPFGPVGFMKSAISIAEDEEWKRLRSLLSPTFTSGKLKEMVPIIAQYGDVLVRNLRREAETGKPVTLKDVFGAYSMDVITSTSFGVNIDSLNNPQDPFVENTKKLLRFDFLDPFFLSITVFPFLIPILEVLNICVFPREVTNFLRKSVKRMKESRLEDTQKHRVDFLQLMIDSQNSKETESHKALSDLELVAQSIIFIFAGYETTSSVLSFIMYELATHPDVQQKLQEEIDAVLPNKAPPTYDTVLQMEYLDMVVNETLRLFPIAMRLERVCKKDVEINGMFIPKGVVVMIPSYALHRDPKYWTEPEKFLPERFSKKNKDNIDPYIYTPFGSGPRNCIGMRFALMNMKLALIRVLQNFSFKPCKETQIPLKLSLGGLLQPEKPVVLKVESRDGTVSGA

logD [1] | IC50 (Cytochrome P450 3A4) [µM] | SMILES
1.6 | – | COc1nc(N)c(CN)c(-c2ccc(Cl)cc2Cl)n1
1.4 | – | Cc1nc(N)c(CN)c(-c2ccc(Cl)cc2Cl)n1
0.4 | – | NCc1c(N)nc(N)nc1-c1ccc(Cl)cc1Cl
3 | 5.4 | NCc1c(N)nc(-c2ccccc2)nc1-c1ccc(Cl)cc1Cl
